Results collected from several papers.
Each line is one published result; the experiments were not run side by side.
STING1 H232R: Stimulator of interferon genes protein (STING1, Homo sapiens, UniProt Q86WV6, H232R)

SMILES | target | assay | conditions | quantity | value
CCCS(=O)(=O)Nc1ccc(F)c(C(=O)c2c[nH]c3ncc(Br)cc23)c1F | Dual specificity mitogen-activated protein kinase kinase 4 (MAP2K4, Homo sapiens, UniProt P45985) | enzyme activity, inhibitor, ADP detection | – | IC50 | 1400 nM
CC(C)C[C@H](NC(=O)[C@H](Cc1ccccc1)NC(=O)[C@H](Cc1ccc(O)cc1)NC(=O)CNC(=O)[C@H](CCCCN)NC(=O)[C@H](CO)NC(=O)[C@H](CCC(N)=O)NC(=O)CNC(=O)[C@@H](NC(=O)[C@H](CO)NC(=O)[C@@H]1CCCN1C(=O)[C@H](CO)NC(=O)[C@H](CCC(N)=O)NC(=O)[C@H](Cc1ccc(O)cc1)NC(=O)[C@H](CCC(=O)O)NC(=O)[C@H](C)NC(=O)[C@H](CCCCN)NC(=O)[C@@H](N)Cc1ccccc1)C(C)C)C(=O)N[C@@H](Cc1ccccc1)C(=O)N[C@@H](CCCNC(=N)N)C(=O)N1CCC[C@H]1C(=O)N[C@@H](CCCNC(=N)N)C(=O)N[C@@H](CC(N)=O)C(N)=O | Neuromedin-U receptor 1 (NMUR1, Homo sapiens, UniProt Q9HB89) | inositol phosphate, agonist, TR-FRET | – | EC50 | 0.45 nM
O=C(Nc1ccc(I)cc1)N1CCC(n2c(=O)[nH]c3c(Br)cccc32)CC1 | N-glycosylase/DNA lyase (OGG1, Homo sapiens, UniProt O15527) | enzyme activity, inhibitor, fluorescence | – | IC50 | 342 nM
O=C(CCCc1ccc(N(CCCl)CCCl)cc1)NCCC1CCN(CCOc2ccc(Oc3c(-c4ccc(O)cc4)sc4cc(O)ccc34)cc2)CC1 | Estrogen receptor beta (ESR2, Homo sapiens, UniProt Q92731) | ligand displacement, radioligand | – | IC50 | 67 nM
CC(C)[C@@H]1NC(=O)[C@@H]2CCCN2C(=O)[C@H](Cc2ccccc2)NC(=O)CSC[C@@H](C(=O)N[C@@H](Cc2ccc(O)cc2)C(N)=O)NC(=O)[C@H](Cc2c[nH]c3ccccc23)NC(=O)[C@H](CCCCN)NC(=O)[C@H](Cc2ccccc2)N(C)C(=O)[C@H](Cc2ccccc2)NC1=O | STING1 H232R | ligand displacement, TR-FRET | – | IC50 | 180 nM
O=C(O)C1=CC(O)CC1 (stereo not drawn) | Calcium/calmodulin-dependent protein kinase type II subunit alpha (Rattus norvegicus, UniProt P11275) | cell-free assay, radioligand | pH 6 | Ki | 1580 nM
Nc1nccc(-c2cccc(-c3ccccc3)c2)n1 | Phosphatidylinositol 5-phosphate 4-kinase type-2 gamma (PIP4K2C, Homo sapiens, UniProt Q8TBX8) | binding | – | Kd | 64 nM
c1c[nH]cn1 | Nitric oxide synthase, inducible (Nos2, Mus musculus, UniProt P29477) | binding | – | Kd | 56000 nM
CC(C)C[C@@H]1NC(=O)[C@H](Cc2ccc(O)cc2)NC(=O)[C@H](C(C)C)NC(=O)[C@H](Cc2ccc(O)cc2)NC(=O)[C@H](CC(N)=O)NC(=O)[C@H](Cc2ccccc2)N(C)C(=O)[C@@H]2CCCN2C(=O)[C@H](Cc2ccc(O)cc2)NC(=O)[C@H](C(C)C)NC(=O)[C@H](CC(C)C)NC(=O)[C@H](Cc2ccccc2)NC(=O)CSC[C@@H](C(=O)NCC(N)=O)NC1=O | STING1 H232R | ligand displacement, TR-FRET | – | IC50 | 38000 nM
NC(=O)CCCC/C=C1\C(=O)OC1CCCCCCCCCc1ccccc1 (stereo not drawn) | Phosphatidylserine lipase ABHD16A (Homo sapiens, UniProt O95870) | enzyme activity, inhibitor | – | IC50 | 200 to 500 nM
Oc1ccc(/C=C/c2cc(O)cc(O)c2)cc1 | Troponin C, slow skeletal and cardiac muscles (TNNC1, Human, UniProt P63316) | binding, NMR | – | Kd | 240000 nM
Cn1cc(-c2cc(F)cc(N3CCn4c(cc5c4CCCC5)C3=O)c2CO)cc(Nc2ccc(N3CCN(C4COC4)CC3)cn2)c1=O | Tyrosine-protein kinase Lck (LCK, Homo sapiens, UniProt P06239) | enzyme activity, inhibitor, FRET | – | Ki | 1070 nM
